The values below come from ChEMBL document CHEMBL2146381, “Structure-activity relationship (SAR) study of ethyl 2-amino-6-(3,5-dimethoxyphenyl)-4-(2-ethoxy-2-oxoethyl)-4H-chromene-3-carboxylate (CXL017) and the potential of the lead against multidrug resistance in cancer treatment” (J Med Chem, 2012).

For orientation: IC50 means the concentration needed to halve the response being measured.

Test [1] concerns K562. In words: Cytotoxicity against human K562 cells assessed as cell viability after 48 hrs by celltiter-blue assay. It is filed as functional, cell-based. To be noted: K562, 48 h. A digest of the protocol: (§1)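 Tumour cell growth inhibition was measured in vitro, following the lab's established procedure. IC50 values are the mean of at least two independent experiments, each run in triplicate.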

For test [2], the system named is K562. The test can be described thus: Ratio of IC50 for human K562/HHT300 cells to IC50 for human K562 cells. It is filed as functional. The procedure, abridged: (§2)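 Each resistant subline and its matched parental line were tested in the same growth-inhibition assay, with IC50 taken as the mean of at least two independent experiments in triplicate. The MDR/parental IC50 ratio is reported as relative sensitivity: above 1 means resistance, below 1 means collateral sensitivity. Parental lines came from different sources for each resistant pair.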

The test system of test [3] is HL-60. The test can be described thus: Ratio of IC50 for daunorubicin-resistant human HL60 cells to IC50 for human HL60 cells. It is filed as functional. A digest of the protocol: as §2
The test system of test [4] is CCRF-CEM. The test can be described thus: Ratio of IC50 for human CCRF-CEM/VM-1-5 cells IC50 for human CCRF-CEM cells. It is filed as functional. The procedure, abridged: as §2
The subject of test [5] is HL-60. In words: Ratio of IC50 for human HL60/MX2 cells to IC50 for human HL60 cells. It counts as functional. The procedure, abridged:
as §2

The subject of test [6] is HL-60. In words: Cytotoxicity against human HL60 cells assessed as cell viability after 48 hrs by celltiter-blue assay. To be noted: HL-60, 48 h. It is filed as functional, cell-based. A digest of the protocol: as §1
Test [7] concerns CCRF-CEM. The test can be described thus: Ratio of IC50 for human CCRF-CEM/C2 cells IC50 for human CCRF-CEM cells. It is filed as functional. A digest of the protocol: as §2
Test [8] concerns CCRF-CEM. In words: Ratio of IC50 for human CCRF-CEM/VLB100 cells IC50 for human CCRF-CEM cells. It counts as functional. A digest of the protocol: as §2
Test [9] deals with K562. In words: Ratio of IC50 for doxorubicin-resistant human K562 cells to IC50 for human K562 cells. It counts as functional. A digest of the protocol:
as §2

Test [10] relates to HL-60. In words: Ratio of IC50 for doxorubicin-resistant human HL60 cells to IC50 for human HL60 cells. It is filed as functional. A digest of the protocol:
as §2

Test [11] has as its system HL-60. In words: Ratio of IC50 for human HL60/ADR cells to IC50 for human HL60 cells. It counts as functional. A digest of the protocol: as §2
For test [12], the system named is CCRF-CEM. In words: Cytotoxicity against human CCRF-CEM cells assessed as cell viability after 48 hrs by celltiter-blue assay. It is filed as functional, cell-based. A digest of the protocol: as §1
In general terms: Alamar Blue is a resazurin reagent that responds to reducing activity.

Take `CN(C)CC[C@H](CSc1ccccc1)Nc1ccc(S(=O)(=O)NC(=O)c2ccc(N3CCN(Cc4ccccc4-c4ccc(Cl)cc4)CC3)cc2)cc1[N+](=O)[O-]` [ABT 737]: the IC50 is 34700 nM with K562 [1], 760 nM in the test on HL-60 [6] and 740 nM in the test with CCRF-CEM [12]. In addition, the “Ratio IC50” value in the test on K562 [2] came out at 2.3; with HL-60 [3] it was 4.9; with CCRF-CEM [4], 2.2; with HL-60 [5] it was 1.5; in the test on CCRF-CEM [7] it was 0.2; with CCRF-CEM [8], 0.3. Moreover, the “Ratio IC50” value in the test on K562 [9] turned out to be 2.7; in the test with HL-60 [10], 19.7; with HL-60 [11], 4.5.
`CC(C)(C)c1ccc(NC(=S)N/N=C2\C(=O)Nc3ccccc32)cc1`: the values for the IC50 in the test on K562 [1], in the test on HL-60 [6] and in the test on CCRF-CEM [12] were 26900 nM, 6800 nM and 7050 nM, respectively. The “Ratio IC50” value is recorded as 0.43 in the test with K562 [2]; 0.64 in the test on HL-60 [3]; 2.1 in the test on CCRF-CEM [4]; 0.86 with HL-60 [5]; 0.58 with CCRF-CEM [7]; 0.66 in the test on CCRF-CEM [8]. Further, the results for the “Ratio IC50” value in the test on K562 [9], in the test on HL-60 [10] and with HL-60 [11] were 0.47, 1 and 0.47, respectively.
Consider `C#CCOC(=O)CC1C(C(=O)OCC#C)=C(N)Oc2ccc(-c3ccc(N)cc3)cc21` (racemic), for which the figures for the IC50 with K562 [1], in the test on HL-60 [6] and with CCRF-CEM [12] were 2360 nM, 610 nM and 1470 nM, respectively. For the same compound, the “Ratio IC50” value in the test with K562 [2] is listed as 1.1; with HL-60 [3], 0.27; with CCRF-CEM [4], 0.42; with HL-60 [5] it was 1; in the test on CCRF-CEM [7], 0.54; with CCRF-CEM [8], 0.93. Also, the “Ratio IC50” value amounted to 1.08 with K562 [9], 0.6 in the test on HL-60 [10] and 0.26 with HL-60 [11].
